Compounds with a hit are over-represented: about 4.6% of the library has one in this group of screens.
OX1R antag-1: antagonists of human orexin 1 receptor (OX1R) | hit rate 1.8% among 330,000 | inhibition, % at 6.6 µM | OX1R-expressing cells, FRET antagonist read-out; in the data active means inhibition mostly above about 38%, no sharp cut-off; inactive means mostly below about 40%;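 further: 0% = agonist challenge alone and 100% = reference antagonist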
Target sequence (O43613 whole entry, looked up): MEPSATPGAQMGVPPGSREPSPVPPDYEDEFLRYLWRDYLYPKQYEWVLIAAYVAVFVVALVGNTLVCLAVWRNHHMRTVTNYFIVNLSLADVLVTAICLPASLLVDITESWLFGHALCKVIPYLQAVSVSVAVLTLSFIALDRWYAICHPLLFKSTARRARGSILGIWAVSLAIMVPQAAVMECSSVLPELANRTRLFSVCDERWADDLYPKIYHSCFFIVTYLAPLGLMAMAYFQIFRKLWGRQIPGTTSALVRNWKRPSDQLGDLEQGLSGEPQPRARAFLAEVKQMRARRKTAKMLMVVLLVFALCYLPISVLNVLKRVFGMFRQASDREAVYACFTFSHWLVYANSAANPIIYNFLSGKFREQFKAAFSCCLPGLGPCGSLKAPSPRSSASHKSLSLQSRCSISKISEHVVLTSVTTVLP
TAAR1 antag: human TAAR1 antagonism; Q96RJ0; hit rate 1.5% among 360,000; CHO RD-HGA16 TAAR1, Fluo-8 calcium fluorescence, antagonist; inhibition, % at 3 µM;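 active means inhibition above a per-plate cutoff, the mean inhibition of test compounds on that plate plus 3 SD, cut at about 49% in these data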;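 further: 0% = DMSO plus EC80 beta-PEA response and 100% = DMSO alone without agonist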
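Test system: CHO RD-HGA16 cells bearing hTAAR1 | Reagent: β-PEA, EC80 | Compound dosing: 3 µM, single point | Schedule: Dye loading 75 min at 37 °C, then 30 min room temperature | Signal: Calcium fluorescence with Fluo-8 | Evaluation: Percent inhibition of PEA-evoked calcium signal, max/basal emission ratio | Control set: DMSO-only wells and EC80 β-PEA-stimulated wells | Repeats: Singlicate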
TAAR1 agonist: human TAAR1 agonism; Q96RJ0; CHO RD-HGA16 TAAR1, Fluo-8 calcium fluorescence; vehicle wells 0%, saturating PEA agonist 100%; activation, % at 3 µM; hit rate 0.99% among 360,000;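 active means activation above the mean activation of all test compounds in the run plus 3 SD, cut at about 38% in these data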
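test system = CHO RD-HGA16 cells carrying human TAAR1 plus Gα16 | schedule = 17-24 h seeding, 75 min 37 °C dye, 30 min RT | compound dosing = 3 µM single concentration | control set = DMSO and PEA EC100 | replicates = n 1 | signal = Fluo-8 fluorescence, 5 s baseline then 140 s kinetic read | measure = percent activation vs PEA EC100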
OX1R antag-2: antagonists of human orexin 1 receptor; O43613; CHO/OX1R cells, Fluo-8 calcium fluorescence, orexin A; inhibition, % at 5 µM; hit rate 0.43% among 330,000; AID 434989;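 active means inhibition above its plate's threshold, mean inhibition of all tested compounds on the plate plus 3 SD, cut at about 37% in these data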;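 further: 0% = orexin A challenge wells and 100% = SB-334867-A antagonist wells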
CHO parental Ca: counter-screen for OX1R antagonists: effect in parental CHO cells; hit rate 0.63% among 330,000; parental CHO-K1, ATP-induced calcium, Fluo-8 fluorescence; inhibition, % at 5.6 µM; AID 463079;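 active means inhibition above that plate's mean sample inhibition plus 3 SD, cut at about 26% in these data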;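 further: 0% = ATP-challenged DMSO wells and 100% = DMSO wells without ATP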
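Test system: parental CHO cells; detection: calcium-sensitive Fluo-8 fluorescence; evaluation: percent inhibition of calcium signal; also added: ATP as calcium-mobilizing challenge; repeats: one well per compound; control set: ATP-challenged DMSO wells low, unchallenged DMSO wells high; compound: single nominal dose of 5.6 µM per compound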
GPR7 antagonist: human neuropeptides B/W receptor 1 antagonism | P48145 | GPR7-expressing cells, fluorescence antagonist assay | inhibition, % at 4.4 µM | hit rate 1.1% among 290,000 | AID 1861; in the data active means inhibition above about 16%, passing the limit was not always enough;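 further: cells stimulated with the agonist NPW; 0% = agonist with vehicle and 100% = vehicle without agonist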
OX1R Ca confirm: confirmation of human orexin 1 receptor antagonists | inhibition, % at 5 µM | hit rate 38% among 1,100 | shares compounds with OX1R antag-2 | CHO/OX1R cells, orexin A calcium Fluo-8 fluorescence | AID 492963; in the data active means inhibition above about 29%;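 further: 0% = agonist challenge alone and 100% = reference antagonist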
CHO Ca counter: counter-screen: parental CHO calcium response change, triplicate. shares compounds with OX1R antag-2. parental CHO-K1, ATP-induced calcium, Fluo-8 fluorescence. inhibition, % at 5.6 µM. hit rate 9.3% among 1,100. AID 492965;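 active means inhibition above a per-plate limit, the mean inhibition of that plate's test compounds plus 3 SD, cut at about 25% in these data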;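 further: 0% = ATP challenge with DMSO and 100% = DMSO without ATP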
An asterisk follows results filed as active.

CCOC(=O)c1[nH]c2ccc(OC)cc2c1NC(=O)CCN1CCC(C)CC1 was read as OX1R antag-1 12.7, TAAR1 antag -6.3, TAAR1 agonist 11.7, OX1R antag-2 -13.1, CHO parental Ca -12.3 and GPR7 antagonist -2.2.
For COC(=O)C1=C(C)N(Cc2ccccc2)C(=NCc2cccc(Cl)c2)N[C@H]1c1cccc(F)c1 the results were OX1R antag-1 10.6, OX1R antag-2 60.7*, CHO parental Ca 20.8, OX1R Ca confirm 51.3* and CHO Ca counter 9.0.
`O=C(N=C1SC2CS(=O)(=O)CC2N1c1ccccc1)C1CCCCC1` (configuration not stated) gave OX1R antag-1 0.6, TAAR1 antag -7.6, TAAR1 agonist -0.1, OX1R antag-2 -0.9, CHO parental Ca -8.1 and GPR7 antagonist 1.3.
Screening Brc1cc2c(cc1C1OCCO1)OCO2 returned TAAR1 antag -15.9 and TAAR1 agonist 4.4.
Screening O=C1CCCc2[nH]c3cccc(/C(=C/c4ccccc4)c4ccccc4)c3c21 returned OX1R antag-1 47.7, TAAR1 antag 16.1, TAAR1 agonist 4.8, OX1R antag-2 38.9, CHO parental Ca 4.4, GPR7 antagonist -7.1, OX1R Ca confirm 19.1 and CHO Ca counter 0.5.
Screening C[C@H](CCC(=O)O)[C@H]1CC[C@H]2[C@@H]3CC[C@@H]4C[C@H](O)CC[C@]4(C)[C@H]3C[C@H](O)[C@]12C returned OX1R antag-1 17.1, TAAR1 antag -8.8, TAAR1 agonist 4.1, OX1R antag-2 5.3 and CHO parental Ca -4.2.
Cc1ccc(NC(=O)Cn2nc(C(=O)O)c3ccccc3c2=O)cc1S(=O)(=O)N1CCCCC1 was read as OX1R antag-1 13.7, TAAR1 antag 26.1, TAAR1 agonist 6.5, OX1R antag-2 40.9*, CHO parental Ca 4.0, OX1R Ca confirm 11.8 and CHO Ca counter 0.5.
Screening C/C(C/C(C)=C1/SC(=S)NC1=O)=C1\SC(=S)NC1=O returned TAAR1 antag 6.1, TAAR1 agonist 1.2 and GPR7 antagonist -1.7.
For Cc1nc(SC2CC(=O)N(c3ccccc3)C2=O)n[nH]1 (configuration not stated) the results were OX1R antag-1 -4.0, TAAR1 antag -5.6, TAAR1 agonist 6.1, OX1R antag-2 0.4, CHO parental Ca -2.2 and GPR7 antagonist -3.9.
Screening Cn1c(/C=C/c2cccc([N+](=O)[O-])c2)c([N+](=O)[O-])c(=O)n(C)c1=O returned OX1R antag-1 22.7, TAAR1 antag 0.3, TAAR1 agonist -1.6, OX1R antag-2 -16.8, CHO parental Ca -9.8 and GPR7 antagonist -3.2.
For CSc1ccccc1NC(=O)CN(C)CC(=O)c1c(C)[nH]c2ccccc12 the results were OX1R antag-1 27.7, TAAR1 antag 4.6, TAAR1 agonist 7.1, OX1R antag-2 10.8 and CHO parental Ca -19.8.
For COc1ccc(/C=C2\SC(=O)NC2=S)cc1OC the results were OX1R antag-1 42.3, TAAR1 antag 18.4, TAAR1 agonist 2.7, OX1R antag-2 41.7, CHO parental Ca 23.5, GPR7 antagonist 6.0, OX1R Ca confirm 3.2 and CHO Ca counter -2.3.
Screening COC(=O)c1cccc(NC(=S)NCc2ccc(Cl)cc2)c1 returned OX1R antag-1 9.0, TAAR1 antag 41.6, TAAR1 agonist 29.5, OX1R antag-2 31.0, CHO parental Ca 11.1, GPR7 antagonist 4.7, OX1R Ca confirm 27.0 and CHO Ca counter 5.5.
CC1=C(C(=O)OCc2ccc3c(c2)OCO3)C(c2cccc([N+](=O)[O-])c2)NC(=O)N1 (configuration not stated) was read as OX1R antag-1 11.8, TAAR1 antag 28.0, TAAR1 agonist 8.6, OX1R antag-2 24.9, CHO parental Ca -0.2, GPR7 antagonist -3.3, OX1R Ca confirm 5.2 and CHO Ca counter -8.3.
`Cc1cc(C(=O)N[C@H](c2ccccc2)[C@@]2(C)C[C@@H]2[C@@H](C)C(=O)Nc2ccc3ccccc3c2)n(C)n1` gave OX1R antag-1 51.7, TAAR1 antag 18.6, TAAR1 agonist 30.1, OX1R antag-2 41.1, CHO parental Ca -2.4, GPR7 antagonist 9.4, OX1R Ca confirm 11.9 and CHO Ca counter -11.1.
O=C(CSc1n[nH]c(-c2cccs2)n1)N1CCN(S(=O)(=O)c2ccc3ccccc3c2)CC1 was read as OX1R antag-1 40.9, TAAR1 antag 34.0, TAAR1 agonist 18.0, OX1R antag-2 2.8, CHO parental Ca -19.0 and GPR7 antagonist -9.6.
`C[C@H](CO)N1C[C@H](C)[C@@H](CN(C)Cc2ccc(Cl)c(Cl)c2)Oc2c(NC(=O)Cc3ccccc3)cccc2C1=O` gave OX1R antag-1 16.2, TAAR1 antag 71.1*, TAAR1 agonist 27.2, OX1R antag-2 56.5*, CHO parental Ca 22.0, OX1R Ca confirm 3.6 and CHO Ca counter -5.8.
`CNC(=S)/N=C/NOCc1ccc(Cl)cc1Cl` gave OX1R antag-1 28.8, TAAR1 antag 22.1, TAAR1 agonist 8.6, OX1R antag-2 41.1*, CHO parental Ca 12.4, GPR7 antagonist 19.4, OX1R Ca confirm 20.0 and CHO Ca counter 18.9.
`Cc1ccc(CS(=O)(=O)Cc2ccc(C(=O)NCc3cccnc3)o2)cc1` gave OX1R antag-1 10.0, TAAR1 antag 19.6, TAAR1 agonist 0.7, OX1R antag-2 -15.2, CHO parental Ca -11.5 and GPR7 antagonist -11.1.
`CC(Oc1ccc2c(-c3ccccc3)cc(=O)oc2c1)C(=O)NCc1ccccn1` (configuration not stated) gave OX1R antag-1 10.6, TAAR1 antag 6.0, TAAR1 agonist 1.7, OX1R antag-2 -20.1, CHO parental Ca -8.7 and GPR7 antagonist -4.7.
Screening Cc1cc2cc(CNC(=O)Cc3cccs3)ccc2n1C returned OX1R antag-1 15.0, OX1R antag-2 -19.4 and CHO parental Ca -5.7.
Screening COc1cc(OC)cc(C(=O)NCC(=O)N2CCN(Cc3ccccc3)CC2)c1 returned OX1R antag-1 3.9, TAAR1 antag -3.0, TAAR1 agonist 10.9, OX1R antag-2 -23.4 and CHO parental Ca -5.9.

Bioassay records as filed in PubChem BioAssay.
